Here are results for 16 molecules from ChEMBL document CHEMBL5325402, “Exploration of novel hexahydropyrrolo[1,2-e]imidazol-1-one derivatives as antiviral agents against ZIKV and USUV” (Eur J Med Chem, 2023).

Converted amounts (≈) assume the structure as drawn. “And” between values parts separate entries of the source, which are not always exact repeats. Equal entries are not always repeated. The source made the active and inactive calls. The rule behind the calls is not given here.

The test system of data set [1] is Usutu virus. The data set is described as follows: Antiviral activity against USUV 3345 isolate Arb276 infected in African green monkey Vero cells assessed as viral growth inhibition at 11 to 100 uM pretreated with virus for 1 hr followed by infection of cells with compound treated-virus for 20 hrs by focus reduction assay. The settings on record: dose 11-100 µM, time 21.0 hrs. The class given is functional, organism-based. Put shortly: (§1)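 Screening focus reduction assay. Vero cells were seeded 1.2 × 10^4/well. ZIKV MR766 or USUV (MOI 0.02) was preincubated 1 h at 37 °C with 100, 33 or 11 μM compound, then added to cells for 30 h (ZIKV) or 20 h (USUV). Cells were fixed in acetone-methanol and immunostained with anti-flavivirus E 4G2 plus a peroxidase secondary. Foci counted microscopically; % infection versus DMSO-matched untreated wells. Medium contained 2% FBS.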

In data set [2] the test system is Zika virus. Nature of the data set: Antiviral activity against ZIKV MR766 infected in African green monkey Vero cells assessed as viral growth inhibition at 11 to 100 uM pretreated with virus for 1 hr followed by infection of cells with compound treated-virus for 30 hrs by focus reduction assay. Type of data set: functional, organism-based. The settings on record: dose 11-100 µM, time 31.0 hrs. The gist of the method:
as §1

Data set [3] is described as follows: Cytotoxicity against human A549 cells infected with USUV 3345 isolate Arb276 pretreated with virus for 1 hr followed by infection of cells with compound treated-virus for 20 hrs by MTS assay. Type of data set: toxicity, cell-based. Put shortly: (§2)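 MTS viability assay. Cells were treated under the same conditions as the antiviral assays. Absorbance was expressed as % of medium-only cells, and CC50 was derived from the curve. Seeding densities were 1.2 × 10^4/well for Vero, 1.3 × 10^4/well for A549 and 1.6 × 10^4/well for Huh7. DMEM with 2% FBS.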

Data set [4] has as its system Usutu virus. Nature of the data set: Antiviral activity against USUV 3345 isolate Arb276 infected in African green monkey Vero cells assessed as reduction in viral replication pretreated with virus for 1 hr followed by infection of cells with compound treated-virus for 20 hrs by focus reduction assay. Type of data set: functional, organism-based.
For data set [5], the system named is Usutu virus. Nature of the data set: Antiviral activity against USUV 3345 isolate Arb276 infected in human A549 cells assessed as reduction in viral replication pretreated with virus for 1 hr followed by infection of cells with compound treated-virus for 20 hrs by focus reduction assay. Type of data set: functional, organism-based. The settings on record: Usutu virus, 3345, A549. The gist of the method:
(§3)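 Dose-response: serial dilutions (100 to 0.13 μM) preincubated 1 h at 37 °C with virus (MOI 0.02), then added to cells for 20 h (USUV) or 30 h (ZIKV) in 2% FBS DMEM. Cells per well: Vero 1.2 × 10^4, A549 1.3 × 10^4, Huh7 1.6 × 10^4. Foci immunostained and counted. EC50/EC90 fitted by variable-slope sigmoidal curve, mean of three independent experiments.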

Data set [6] concerns Usutu virus. The data set is described as follows: Antiviral activity against USUV 3345 isolate Arb276 infected in human Huh-7 cells assessed as reduction in viral replication pretreated with virus for 1 hr followed by infection of cells with compound treated-virus for 20 hrs by focus reduction assay. Type of data set: functional, organism-based. Conditions: Usutu virus, 3345, Huh-7. Put shortly:
as §3

Data set [7] is described as follows: Cytotoxicity against human Huh-7 cells infected with USUV 3345 isolate Arb276 pretreated with virus for 1 hr followed by infection of cells with compound treated-virus for 20 hrs by MTS assay. Type of data set: toxicity, cell-based. The gist of the method: as §2
Data set [8] can be described thus: Cytotoxicity against African green monkey Vero cells infected with USUV 3345 isolate Arb276 pretreated with virus for 1 hr followed by infection of cells with compound treated-virus for 20 hrs by MTS assay. The class given is toxicity, cell-based. The settings on record: chlorocebus sabaeus. Put shortly: as §2
In general terms: Formazan colour is commonly taken as a measure of viable cells.

Data set [9] is described as follows: Cytotoxicity against African green monkey Vero cells infected with ZIKV MR766 pretreated with virus for 1 hr followed by infection of cells with compound treated-virus for 30 hrs by MTS assay. The class given is toxicity, cell-based. The settings on record: chlorocebus sabaeus. Put shortly:
as §2

In data set [10] the test system is Zika virus. Nature of the data set: Antiviral activity against ZIKV MR766 infected in human A549 cells assessed as reduction in viral replication pretreated with virus for 1 hr followed by infection of cells with compound treated-virus for 30 hrs by focus reduction assay. Type of data set: functional, organism-based. Put shortly:
as §3

The subject of data set [11] is Zika virus. The data set is described as follows: Antiviral activity against ZIKV MR766 infected in African green monkey Vero cells assessed as reduction in viral replication pretreated with virus for 1 hr followed by infection of cells with compound treated-virus for 30 hrs by focus reduction assay. Type of data set: functional, organism-based.
Data set [12] can be described thus: Cytotoxicity against human A549 cells infected with ZIKV MR766 pretreated with virus for 1 hr followed by infection of cells with compound treated-virus for 30 hrs by MTS assay. Type of data set: toxicity, cell-based. The gist of the method: as §2
For data set [13], the system named is Zika virus. Nature of the data set: Antiviral activity against ZIKV MR766 infected in human Huh-7 cells assessed as reduction in viral replication pretreated with virus for 1 hr followed by infection of cells with compound treated-virus for 30 hrs by focus reduction assay. Type of data set: functional, organism-based. Put shortly:
as §3

Data set [14] in a line: Cytotoxicity against human Huh-7 cells infected with ZIKV MR766 pretreated with virus for 1 hr followed by infection of cells with compound treated-virus for 30 hrs by MTS assay. Type of data set: toxicity, cell-based. Put shortly: as §2
Data set [15] can be described thus: Solubility in i-propanol at 25 degreeC. The class given is physicochemical.
The nature of data set [16]: Solubility in DMSO at 25 degreeC. Type of data set: physicochemical.
A short description of data set [17]: Aqueous solubility in deionized water containing 1.38% DMSO. The class given is physicochemical.
Data set [18] has as its system Zika virus. Nature of the data set: Antiviral activity against ZIKV MR766 infected in African green monkey Vero cells assessed as viral growth inhibition at 33 uM pretreated with virus for 1 hr followed by infection of cells with compound treated-virus for 30 hrs by focus reduction assay relative to control. The class given is functional. Conditions: time 31 hrs. The gist of the method: (§4)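 Virus (MOI 0.02) preincubated with compound 1 h at 37 °C, then mixture put on Vero cells (1.2 × 10^4/well, seeded the day before) in DMEM with 2% FBS for 30 h (ZIKV) or 20 h (USUV) at 37 °C. Fixed in cold acetone-methanol, foci immunostained with anti-flavivirus E 4G2 antibody and counted. % infection is relative to DMSO-treated wells. Screen used 100, 33 and 11 μM.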

Data set [19] has as its system Usutu virus. The data set is described as follows: Antiviral activity against USUV 3345 isolate Arb276 infected in African green monkey Vero cells assessed as viral growth inhibition at 33 uM pretreated with virus for 1 hr followed by infection of cells with compound treated-virus for 20 hrs by focus reduction assay relative to control. Type of data set: functional. Conditions: Usutu virus, 3345, Vero, time 21 hrs. The gist of the method: as §4

Data set [20] in a line: Selectivity index, ratio of CC50 for African green monkey Vero cells infected with ZIKV MR766 to EC50 for ZIKV MR766 infected in African green monkey Vero cells. Type of data set: toxicity, cell-based. Conditions: read-out: Ratio CC50/EC50.
Data set [21] can be described thus: Selectivity index, ratio of CC50 for African green monkey Vero cells infected with ZIKV HPF2013 to EC50 for ZIKV HPF2013 infected in African green monkey Vero cells. Type of data set: toxicity, cell-based. Conditions: read-out: Ratio CC50/EC50.
For data set [22], the system named is Zika virus. The data set is described as follows: Antiviral activity against ZIKV HPF2013 infected in African green monkey Vero cells assessed as reduction in viral replication pretreated with virus for 1 hr followed by infection of cells with compound treated-virus for 30 hrs by focus reduction assay. The class given is functional, organism-based.
Data set [23] in a line: Selectivity index, ratio of CC50 for African green monkey Vero cells infected with USUV 3345 isolate Arb276 to EC50 for USUV 3345 isolate Arb276 infected in African green monkey Vero cells. Type of data set: toxicity, cell-based. The settings on record: read-out: Ratio CC50/EC50.
Data set [24] can be described thus: Cytotoxicity against African green monkey Vero cells infected with ZIKV HPF2013 pretreated with virus for 1 hr followed by infection of cells with compound treated-virus for 30 hrs by MTS assay. The class given is toxicity, cell-based. Conditions: chlorocebus sabaeus. The gist of the method: as §2

Take `COc1cc([C@H]2N(Nc3ccc([N+](=O)[O-])cc3)C(=O)[C@@H]3CCCN32)ccc1O`: the outcome in [1] and in [2] was inactive.

In the case of `COc1ccc(C[C@H]2N(Nc3ccc([N+](=O)[O-])cc3)C(=O)[C@@H]3CCCN32)cc1OC`, the result in data set [1] and in [2] was inactive.

For the molecule `O=C1[C@@H]2CCCN2[C@@H](c2ccc(O)c(O)c2)N1c1ccc([N+](=O)[O-])cc1`, the result in data set [1] and in [2] was inactive.

`O=C1[C@@H]2CCCN2[C@@H](Cc2ccc(O)cc2)N1c1ccc([N+](=O)[O-])cc1`: the result in data set [1] and in data set [2] was inactive.

For the molecule `CCN(CC)CCCC(C)Nc1ccnc2cc(Cl)ccc12` (stereo unspecified) [CHLOROQUINE], the CC50 at 21 h in data set [3] worked out at 144 µM; in data set [7] it was 75.5 µM; in data set [8], 115 µM. For the same molecule, the EC50 in data set [4] (Usutu virus, 3345, Vero) amounted to 8.3 µM; in [5] it was 4.24 µM; in [6], 4.82 µM; in data set [10] it was 5.99 µM; in [11], 1.53 µM; in [13] (MR766, Huh-7), 0.95 µM. For the same molecule, the EC90 in data set [4] (Usutu virus, 3345, Vero, time 21 hrs) was 28.2 µM; in data set [5] (time 21 hrs) it was 60.1 µM; in [6] (time 21 hrs), 11.8 µM; in data set [10] (time 31 hrs), 50.3 µM; in [11] (time 31 hrs), 5.77 µM; in data set [13] (MR766, Huh-7, time 31 hrs) it was 2.36 µM. For the same molecule, the CC50 at 31 h came to 136 µM in data set [9], 80.5 µM in data set [12] and 58.5 µM in data set [14].

Take `COc1cc(C[C@H]2N(c3ccc([N+](=O)[O-])cc3)C(=O)[C@@H]3CCCN32)ccc1O`: the outcome in data set [1] and in data set [2] was inactive.

Turning to `COc1cc([C@H]2N(c3ccc([N+](=O)[O-])cc3)C(=O)[C@@H]3CCCN32)ccc1O`, the solubility in data set [15] was 1170 µg/mL (≈ 3.17 mM); in [16], 37500 µg/mL (≈ 102 mM); in data set [17] it was 518 µg/mL (≈ 1.4 mM).

As to `COc1ccc(C[C@H]2N(c3ccc([N+](=O)[O-])cc3)C(=O)[C@@H]3CCCN32)cc1O`, the result in data set [1] and in [2] was inactive.

In the case of `O=C1[C@@H]2CCCN2[C@@H](c2ccco2)N1Nc1ccccc1`, the inhibition at 33 µM in data set [18] and in [19] was under 50% throughout.

On to `COc1ccc([C@H]2N(c3ccc([N+](=O)[O-])cc3)C(=O)[C@@H]3CCCN32)cc1OC`, for which the result in data set [1] and in [2] was inactive.

For `COc1cc([C@H]2N(Nc3ccccc3)C(=O)[C@@H]3CCCN32)ccc1O`, the inhibition at 33 µM in [18] and in data set [19] was under 50% in each case.

For `O=C1[C@@H]2CCCN2[C@@H](c2cccc(O)c2)N1c1ccc([N+](=O)[O-])cc1`, the result in data set [1] and in data set [2] was inactive.

In the case of `O=C1[C@@H]2CCCN2[C@@H](Cc2ccc(O)c(O)c2)N1c1ccc([N+](=O)[O-])cc1`, the outcome in data set [1] and in [2] was inactive.

On to `C=C1/C(=C\C=C2/CCC[C@]3(C)[C@@H]([C@H](C)/C=C/C=C/C(O)(CC)CC)CC[C@@H]23)C[C@@H](O)C[C@@H]1O` [SEOCALCITOL], for which the EC50 in data set [4] (vero) is 2.13 µM and 9.94 µM; in [22], 2.83 µM; in [11], 7.51 µM. In data set [8], the CC50 at 21 h was 11.9 µM. The selectivity ratio in [20] turned out to be 1.5; in data set [21], 3.9; in data set [23], 6. Besides, the CC50 at 31 h in data set [9] and in data set [24] was 11 µM in each case.

In the case of `O=C1[C@@H]2CCCN2[C@@H](c2ccco2)N1Nc1ccc([N+](=O)[O-])cc1`, the outcome in data set [1] and in data set [2] was inactive.

As for `COc1ccc([C@H]2N(c3ccc([N+](=O)[O-])cc3)C(=O)[C@@H]3CCCN32)cc1O`, the outcome in [1] and in data set [2] was inactive.

As usually defined, the CC50 is the concentration at which the toxic effect on the cells reaches its halfway point. In general, EC50 refers to the concentration at which the effect is half-maximal. The term EC90 denotes the concentration at which the effect reaches the 90% level. A word on the solubility: it is the dissolved amount per volume that the medium holds. Broadly, the inhibition is the change of the read-out against control, counted positive when it falls.
